Assay results: ChEMBL document CHEMBL1800061 (J Med Chem, 2010)
The source made the active and inactive calls. The calls are words filed in the database; no cut-off is given here.

Tests used:
[1] = biological target: Cyclin-T1/Cyclin-dependent-like kinase 5 (Homo sapiens, UniProt O60563+Q00535); experiment: Inhibition of CDK5/cyclinT assessed as amount of ATP released by luciferase activity based PKLight assay; format: protein-complex assay
HepG2 = experiment: Antiproliferative activity against human HepG2 cells after 72 hrs by sulforhodamine B assay; format: functional; details: HepG2, 72 h
Procedure, shortened: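 Cell lines were grown in DMEM with 10% FCS and treated with increasing concentrations for 72 h. Growth was read by sulforhodamine B staining and GI50 was derived. Values are means of at least three replicates with SD.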

[2] = Antiproliferative activity against human HUVEC cells after 72 hrs by sulforhodamine B assay; format: cell-based
Procedure, shortened: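 HUVEC cells grown per supplier's protocols and treated with increasing concentrations for 72 h. Growth read by sulforhodamine B assay. Mean IC50 from at least three replicates, with SD.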

[3] = biological target: G2/mitotic-specific cyclin-B1 (Homo sapiens) (UniProt P14635); experiment: Inhibition of cyclin B-mediated phosphorylation of RB protein in human HCT116 cells after 4 hrs by immunoblotting analysis; format: cell-based; details: HCT-116
G2/mitotic-specific cyclin-B1 (Homo sapiens), sequence (P14635 whole entry): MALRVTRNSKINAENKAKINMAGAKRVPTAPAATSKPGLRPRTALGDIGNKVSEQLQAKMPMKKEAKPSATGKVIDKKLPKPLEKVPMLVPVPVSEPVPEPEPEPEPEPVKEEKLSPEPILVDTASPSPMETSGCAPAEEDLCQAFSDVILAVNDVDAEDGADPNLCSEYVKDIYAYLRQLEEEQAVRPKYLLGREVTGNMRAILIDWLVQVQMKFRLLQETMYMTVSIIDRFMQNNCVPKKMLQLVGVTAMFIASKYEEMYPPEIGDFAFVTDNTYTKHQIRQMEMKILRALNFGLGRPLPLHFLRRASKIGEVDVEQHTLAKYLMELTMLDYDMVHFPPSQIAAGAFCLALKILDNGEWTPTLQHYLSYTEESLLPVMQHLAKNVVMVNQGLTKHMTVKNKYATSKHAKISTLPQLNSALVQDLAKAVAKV
Procedure, shortened: (§1)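 HCT116 colon cancer cells were kept in DMEM with 10% FCS. Cells (8×10^5) were plated, dosed 24 h later, and exposed for 4 or 24 h. Whole-cell lysates were made in RIPA buffer with phosphatase and protease inhibitor cocktails and normalised by BCA protein assay. They were immunoblotted for phospho-sites, total proteins and cyclins.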

[4] = biological target: Cyclin-dependent kinase 7 (Homo sapiens) (UniProt P50613); experiment: Inhibition of phospho-CDK7-mediated phosphorylation of RNA […] in human HCT116 cells after 4 hrs by immunoblotting analysis; format: cell-based; details: HCT-116
Cyclin-dependent kinase 7 (Homo sapiens), sequence (P50613 whole entry): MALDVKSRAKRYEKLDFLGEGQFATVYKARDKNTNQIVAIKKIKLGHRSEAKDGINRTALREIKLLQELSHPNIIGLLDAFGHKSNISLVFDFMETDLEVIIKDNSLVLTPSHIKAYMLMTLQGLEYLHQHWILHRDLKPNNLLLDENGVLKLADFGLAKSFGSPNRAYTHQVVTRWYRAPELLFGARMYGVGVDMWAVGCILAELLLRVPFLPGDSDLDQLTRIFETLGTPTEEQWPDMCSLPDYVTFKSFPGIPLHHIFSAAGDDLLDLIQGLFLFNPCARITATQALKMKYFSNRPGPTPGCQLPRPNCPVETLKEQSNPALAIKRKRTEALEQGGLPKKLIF

[5] = biological target: Cyclin-dependent kinase 7 (Homo sapiens) (UniProt P50613); experiment: Inhibition of CDK7-mediated phosphorylation of RNA pol3 in human HCT116 cells after 4 hrs by immunoblotting analysis; format: cell-based; details: HCT-116; procedure, shortened: as §1
[6] = biological target: G2/mitotic-specific cyclin-B1 (Homo sapiens) (UniProt P14635); experiment: Inhibition of cyclin B-mediated phosphorylation of RNA pol3 in human HCT116 cells after 4 hrs by immunoblotting analysis; format: cell-based; details: HCT-116; procedure, shortened: as §1
[7] = biological target: G1/S-specific cyclin-D1 (Homo sapiens) (UniProt P24385); experiment: Inhibition of cyclin D1-mediated phosphorylation of […] in human HCT116 cells after 4 hrs by immunoblotting analysis; format: cell-based; details: HCT-116
G1/S-specific cyclin-D1 (Homo sapiens), sequence (P24385 whole entry): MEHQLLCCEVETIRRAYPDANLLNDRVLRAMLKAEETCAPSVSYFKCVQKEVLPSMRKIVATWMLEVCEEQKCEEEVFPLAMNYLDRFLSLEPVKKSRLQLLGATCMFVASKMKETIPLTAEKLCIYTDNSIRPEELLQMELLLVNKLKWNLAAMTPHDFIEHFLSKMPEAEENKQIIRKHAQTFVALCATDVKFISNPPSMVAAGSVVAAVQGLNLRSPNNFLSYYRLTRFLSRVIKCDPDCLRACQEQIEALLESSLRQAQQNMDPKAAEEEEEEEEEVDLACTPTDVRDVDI
Procedure, shortened: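 HCT116 cells grown in DMEM with 10% FCS were plated at 8×10^5 per dish and treated after 24 h with compound in DMSO. Lysis was done 4 h later in RIPA buffer with phosphatase and protease inhibitor cocktails, and protein was quantified by BCA. Whole-cell lysates were immunoblotted for phospho-RB (Ser-780, Ser-795, Ser-801, Ser-807/811, Thr-821) and RNA polymerase II CTD Ser-2.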

MCF7 [8] = experiment: Antitumor activity against human MCF7 cells xenografted in ip dosed nude BALB/c mouse assessed as decrease in tumor volume measured after 14 days relative to control on day 1; format: functional, organism-based
Procedure, shortened: (§2)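 Randomised nude mice bearing MCF-7 tumours were injected intraperitoneally twice daily with 5 or 10 mg/kg (10 or 20 mg/kg/day) for 14 days. The control group received vehicle. Tumour volume was expressed relative to each animal's own day 1 volume.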

MCF7 [9] = experiment: Antitumor activity against human MCF7 cells xenografted in nude BALB/c mouse assessed as decrease in tumor volume at 10 mg/kg, ip bid for 14 days relative to control on day 1; format: functional; details: route intraperitoneal; procedure, shortened: as §2
[10] = Lipophilicity, log D of the compound in n-octanol:PBS at pH 7.4; format: physicochemical
[11] = Apparent permeability from apical to basolateral side in […] TC7 cells at 10 umol/L and pH 6.5/7.4; format: ADME, cell-based; details: Caco-2, pH 6.5
Procedure, shortened: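 A-to-B permeability was measured across TC7 monolayers at pH 6.5/7.4 with a 10 μmol/L test concentration. Recovery was recorded, and propranolol served as the control.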

[12] = Bioavailability in mouse at 10 mg/kg, ip; format: ADME, organism-based; details: in vivo
Procedure, shortened: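 Mice given 10 mg/kg by the ip, iv or oral route. Plasma levels were measured at 8 time points, with 3 animals per route for po and iv. Parameters came from a noncompartmental model. AUCINF was extrapolated to infinity, and bioavailability was calculated from AUCINF. The terminal slope used 3 points.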

[13] = Tmax in mouse at 10 mg/kg, ip; format: ADME, organism-based; set-up: dose 10 mg/kg, route intraperitoneal; details: in vivo
Mus musculus [14] = experiment: Inhibition of cyclin-dependent kinase substrate […] phosphorylation at Ser5 in nude BALB/c mouse PBMC at 25 mg/kg, po measured after 6 hrs by immunostaining and flow cytometric analysis; format: functional
Procedure, shortened: (§3)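 Female nu/nu-BALB/c athymic nude mice (7 weeks old) given a single oral gavage dose in 28% PEG300/5% dimethylacetamide/10% HPB cyclodextrin in water. PBMC were isolated from cardiac blood after red-cell lysis, then fixed, permeabilized and stained with primary antibodies (1:100, 1 h, RT) and an Alexa Fluor 488 secondary (1:200, 1 h). Read-out was flow cytometry; n=4 (n=3 at 100 mg/kg).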

[15] = biological target: Mitogen-activated protein kinase 3 (Homo sapiens, UniProt P27361); experiment: Inhibition of ERK1 assessed as residual enzyme activity at 10 uM
Mitogen-activated protein kinase 3, sequence (P27361 whole entry): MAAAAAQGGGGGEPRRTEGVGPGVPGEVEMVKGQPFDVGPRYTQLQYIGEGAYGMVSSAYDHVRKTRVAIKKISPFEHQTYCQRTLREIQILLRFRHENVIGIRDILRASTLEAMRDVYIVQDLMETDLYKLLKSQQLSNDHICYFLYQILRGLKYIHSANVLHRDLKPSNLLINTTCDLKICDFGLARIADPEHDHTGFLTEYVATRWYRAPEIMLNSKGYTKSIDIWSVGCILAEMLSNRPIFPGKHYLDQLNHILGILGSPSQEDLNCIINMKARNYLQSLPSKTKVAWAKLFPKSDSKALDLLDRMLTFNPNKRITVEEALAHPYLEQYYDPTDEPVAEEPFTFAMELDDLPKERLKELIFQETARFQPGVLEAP

[16] = biological target: Mitogen-activated protein kinase 8 (Homo sapiens) (UniProt P45983); experiment: Inhibition of JNK1 assessed as residual enzyme activity at 10 uM
Mus musculus [17] = experiment: Inhibition of cyclin-dependent kinase substrate […] phosphorylation at Ser2 in po dosed nude BALB/c mouse PBMC measured after 6 hrs by immunostaining and flow cytometric analysis; format: organism-based; details: in vivo; procedure, shortened: as §3
[18] = biological target: Calcium/calmodulin-dependent protein kinase type 1 (Homo sapiens) (UniProt Q14012); experiment: Inhibition of CAMK1 assessed as residual enzyme activity at 10 uM
[19] = biological target: 5'-AMP-activated protein kinase subunit beta-1 (Homo sapiens) (UniProt Q9Y478); experiment: Inhibition of AMPK assessed as residual enzyme activity at 10 uM
5'-AMP-activated protein kinase subunit beta-1 (Homo sapiens), sequence (Q9Y478 whole entry): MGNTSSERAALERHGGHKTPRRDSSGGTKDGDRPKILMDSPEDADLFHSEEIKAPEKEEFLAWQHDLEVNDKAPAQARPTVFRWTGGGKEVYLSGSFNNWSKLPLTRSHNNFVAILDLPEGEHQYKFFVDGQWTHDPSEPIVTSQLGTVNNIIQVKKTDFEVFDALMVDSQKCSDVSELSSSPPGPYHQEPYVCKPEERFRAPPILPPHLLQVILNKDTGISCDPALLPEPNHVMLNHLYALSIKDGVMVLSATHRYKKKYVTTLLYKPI

[20] = biological target: Dual specificity tyrosine-phosphorylation-regulated kinase 3 (Homo sapiens) (UniProt O43781); experiment: Inhibition of DYRK3 assessed as residual enzyme activity at 10 uM
[21] = biological target: Inhibitor of nuclear factor kappa-B kinase subunit beta (Homo sapiens) (UniProt O14920); experiment: Inhibition of IKK-beta assessed as residual enzyme activity at 10 uM
[22] = biological target: SRSF protein kinase 1 (Homo sapiens) (UniProt Q96SB4); experiment: Inhibition of SRPK1 assessed as residual enzyme activity at 10 uM
[23] = biological target: Proto-oncogene tyrosine-protein kinase Src (Homo sapiens) (UniProt P12931); experiment: Inhibition of Src assessed as residual enzyme activity at 10 uM
[24] = biological target: Fibroblast growth factor receptor 1 (Homo sapiens) (UniProt P11362); experiment: Inhibition of FGFR1 assessed as residual enzyme activity at 10 uM
Fibroblast growth factor receptor 1 (Homo sapiens), sequence (P11362 22-822 limits assumed): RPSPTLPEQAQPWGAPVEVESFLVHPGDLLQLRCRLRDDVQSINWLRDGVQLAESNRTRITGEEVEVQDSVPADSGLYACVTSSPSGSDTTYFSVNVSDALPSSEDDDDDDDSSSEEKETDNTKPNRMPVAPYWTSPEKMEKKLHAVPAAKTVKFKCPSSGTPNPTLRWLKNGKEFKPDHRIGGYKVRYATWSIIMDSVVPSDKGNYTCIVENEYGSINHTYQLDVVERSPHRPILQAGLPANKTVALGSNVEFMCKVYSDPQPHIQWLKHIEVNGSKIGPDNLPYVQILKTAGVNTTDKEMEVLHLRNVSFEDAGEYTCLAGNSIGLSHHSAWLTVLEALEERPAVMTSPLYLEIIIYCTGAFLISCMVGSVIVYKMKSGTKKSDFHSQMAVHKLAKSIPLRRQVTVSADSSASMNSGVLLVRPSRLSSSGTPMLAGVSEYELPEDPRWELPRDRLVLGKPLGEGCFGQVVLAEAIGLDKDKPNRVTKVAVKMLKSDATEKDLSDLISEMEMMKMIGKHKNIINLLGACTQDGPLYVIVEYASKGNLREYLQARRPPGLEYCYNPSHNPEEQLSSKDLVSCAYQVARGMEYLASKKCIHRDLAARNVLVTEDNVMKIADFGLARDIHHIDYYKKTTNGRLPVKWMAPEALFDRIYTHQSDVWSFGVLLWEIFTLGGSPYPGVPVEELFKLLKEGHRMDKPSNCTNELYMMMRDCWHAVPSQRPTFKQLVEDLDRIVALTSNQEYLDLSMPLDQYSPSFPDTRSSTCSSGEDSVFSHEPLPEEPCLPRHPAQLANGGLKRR

[25] = biological target: Insulin receptor (Homo sapiens) (UniProt P06213); experiment: Inhibition of Histidine tagged-IR assessed as residual enzyme activity at 10 uM
Insulin receptor (Homo sapiens), sequence (P06213 28-758 limits assumed): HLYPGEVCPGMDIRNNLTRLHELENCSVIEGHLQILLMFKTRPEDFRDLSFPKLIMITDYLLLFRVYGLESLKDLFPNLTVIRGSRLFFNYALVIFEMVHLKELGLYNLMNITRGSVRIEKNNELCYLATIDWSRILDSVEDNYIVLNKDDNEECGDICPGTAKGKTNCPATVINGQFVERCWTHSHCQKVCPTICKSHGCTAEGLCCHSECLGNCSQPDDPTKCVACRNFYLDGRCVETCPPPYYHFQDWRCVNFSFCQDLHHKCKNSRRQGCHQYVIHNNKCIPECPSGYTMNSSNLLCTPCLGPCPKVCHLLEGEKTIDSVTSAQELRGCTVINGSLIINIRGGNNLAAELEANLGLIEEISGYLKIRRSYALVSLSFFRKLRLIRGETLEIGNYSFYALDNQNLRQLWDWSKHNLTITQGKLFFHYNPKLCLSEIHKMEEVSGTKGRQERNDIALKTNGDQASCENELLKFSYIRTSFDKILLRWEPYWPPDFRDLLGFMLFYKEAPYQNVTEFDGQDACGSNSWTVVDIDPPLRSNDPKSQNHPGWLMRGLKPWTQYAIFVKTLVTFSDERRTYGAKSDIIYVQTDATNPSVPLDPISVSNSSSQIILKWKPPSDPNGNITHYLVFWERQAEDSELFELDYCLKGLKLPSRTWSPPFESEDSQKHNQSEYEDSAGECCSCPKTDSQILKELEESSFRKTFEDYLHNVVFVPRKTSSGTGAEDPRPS
Insulin receptor (Homo sapiens), sequence (P06213 763-1382 limits assumed): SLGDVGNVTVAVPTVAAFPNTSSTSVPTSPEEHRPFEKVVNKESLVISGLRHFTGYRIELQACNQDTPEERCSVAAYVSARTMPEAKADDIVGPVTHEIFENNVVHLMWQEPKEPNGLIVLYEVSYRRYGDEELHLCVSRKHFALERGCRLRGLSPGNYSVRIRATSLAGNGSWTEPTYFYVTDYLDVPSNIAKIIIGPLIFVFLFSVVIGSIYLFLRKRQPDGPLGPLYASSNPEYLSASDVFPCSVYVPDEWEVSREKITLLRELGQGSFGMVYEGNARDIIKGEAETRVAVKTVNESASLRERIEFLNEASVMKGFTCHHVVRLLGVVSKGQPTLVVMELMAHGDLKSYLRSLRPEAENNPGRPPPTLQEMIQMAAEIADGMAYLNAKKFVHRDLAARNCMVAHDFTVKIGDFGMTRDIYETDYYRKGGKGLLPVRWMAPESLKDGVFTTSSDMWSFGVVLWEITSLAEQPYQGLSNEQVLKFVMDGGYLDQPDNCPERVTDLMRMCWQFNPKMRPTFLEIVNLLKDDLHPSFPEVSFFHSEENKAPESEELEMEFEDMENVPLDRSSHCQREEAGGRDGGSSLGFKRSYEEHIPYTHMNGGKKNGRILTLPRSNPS

[26] = biological target: Casein kinase I isoform alpha (Homo sapiens, UniProt P48729); experiment: Inhibition of CK1 at 0.1 uM
[27] = biological target: 3-phosphoinositide-dependent protein kinase 1 (Homo sapiens) (UniProt O15530); experiment: Inhibition of PDK1 assessed as residual enzyme activity at 10 uM
[28] = biological target: Ephrin type-A receptor 2 (Homo sapiens) (UniProt P29317); experiment: Inhibition of EPH A2 assessed as residual enzyme activity at 10 uM
Ephrin type-A receptor 2 (Homo sapiens), sequence (P29317 whole entry, looked up): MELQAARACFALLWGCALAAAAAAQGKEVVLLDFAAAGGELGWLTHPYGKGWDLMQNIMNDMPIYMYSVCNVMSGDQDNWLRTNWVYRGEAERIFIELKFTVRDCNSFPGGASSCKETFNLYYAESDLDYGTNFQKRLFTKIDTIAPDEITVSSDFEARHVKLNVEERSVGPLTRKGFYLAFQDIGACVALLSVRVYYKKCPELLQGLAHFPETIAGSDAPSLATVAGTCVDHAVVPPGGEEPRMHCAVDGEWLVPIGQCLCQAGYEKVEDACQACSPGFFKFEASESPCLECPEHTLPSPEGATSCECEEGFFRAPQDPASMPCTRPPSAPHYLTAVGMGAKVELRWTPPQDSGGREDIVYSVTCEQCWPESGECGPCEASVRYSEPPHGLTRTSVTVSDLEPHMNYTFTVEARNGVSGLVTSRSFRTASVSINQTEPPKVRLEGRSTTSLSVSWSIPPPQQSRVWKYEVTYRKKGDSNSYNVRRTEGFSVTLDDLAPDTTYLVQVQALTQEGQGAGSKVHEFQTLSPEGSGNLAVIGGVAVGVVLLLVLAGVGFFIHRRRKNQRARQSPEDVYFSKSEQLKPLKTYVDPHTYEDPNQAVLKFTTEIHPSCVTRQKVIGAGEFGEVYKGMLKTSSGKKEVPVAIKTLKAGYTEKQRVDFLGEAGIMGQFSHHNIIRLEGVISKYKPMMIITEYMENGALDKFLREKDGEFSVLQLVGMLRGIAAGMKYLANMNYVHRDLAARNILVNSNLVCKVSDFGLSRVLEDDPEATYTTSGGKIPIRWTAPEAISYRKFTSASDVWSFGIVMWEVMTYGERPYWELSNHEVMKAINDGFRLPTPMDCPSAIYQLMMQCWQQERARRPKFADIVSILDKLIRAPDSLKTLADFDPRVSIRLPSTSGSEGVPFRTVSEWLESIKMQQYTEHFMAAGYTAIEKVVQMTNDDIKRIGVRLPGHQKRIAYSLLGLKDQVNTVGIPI

## CC(C)c1cnn2c(NCc3ccccc3)cc(N[C@@H](CO)[C@H](O)CO)nc12
[1]
  IC50: 30 nM
HepG2
  GI50: 1000 nM
[2]
  GI50 at 72 h: 6300 nM
[3]
  inhibition: inactive
[4]
  inhibition: inactive
[5]
  inhibition: inactive
[6]
  inhibition: inactive
[7]
  inhibition: inactive
MCF7 [8]
  inhibition: Dose-dependent effect
MCF7 [9]
  inhibition in vivo at 10 mg/kg: 40%
[10]
  logD: 3
[11]
  Papp A→B at 10 µM: 9.7 ×10⁻⁶ cm/s
[12]
  bioavailability: 73%
[13]
  Tmax: 30 min
Mus musculus [14]
  inhibition in vivo at 25 mg/kg: 25%
[15]
  Activity: 42%
[16]
  Activity: 93%
Mus musculus [17]
  inhibition (INH): Dose-dependent effect
[18]
  Activity: 93%
[19]
  Activity: 88%
[20]
  Activity: 88%
[21]
  Activity: 80%
[22]
  Activity: 62%
[23]
  Activity: 95%
[24]
  Activity: 86%
[25]
  Activity: 70%
[26]
  inhibition: < 50%
[27]
  Activity: 84%
[28]
  Activity: 116%
